Laboratory results taken from ChEMBL document CHEMBL1129647, “Targeting delavirdine/atevirdine resistant HIV-1: identification of (alkylamino)piperidine-containing bis(heteroaryl)piperazines as broad spectrum HIV-1 reverse transcriptase inhibitors” (J Med Chem, 1996).

Key:
[1] = target: Human immunodeficiency virus type 1 reverse transcriptase (Human immunodeficiency virus 1, UniProt Q72547, P236L)
[2] = target: Human immunodeficiency virus type 1 reverse transcriptase (Human immunodeficiency virus 1, UniProt Q72547, Y181C)
[3] = target: Human immunodeficiency virus type 1 reverse transcriptase (Human immunodeficiency virus 1, UniProt Q72547)
[4] = system: Human immunodeficiency virus 1; experiment: Concentration required to inhibit P24 production by 90% against L-697661 of HIV-1 IIIB (Y181C); type: functional
[5] = system: Human immunodeficiency virus 1; experiment: Concentration required to inhibit P24 production by 90% against U-90,152 of HIV-1 MF (P236L); type: functional
[6] = system: Human immunodeficiency virus 1; experiment: Concentration required to inhibit P24 production by 90% against U-90,152 of HIV-1 IIIB (L100I, M230L); type: functional
[7] = Clearance at an iv dose of 15 mg/Kg and po dose of 30 mg/Kg; type: ADME, organism-based; conditions: rat, in vivo
Method in brief: (§1)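 Male Sprague-Dawley rats, fasted, dosed iv and po in a crossover design with a 1 week washout between treatments (N = 3). Compound was given as a solution in propylene glycol/water (80/20, v/v) acidified with a molar excess of methanesulfonic acid. Values are the iv clearance and the absolute oral bioavailability.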

[8] = Bioavailability (dose 15 mg/kg i.v. and 30 mg/kg p.o.); type: ADME, organism-based; conditions: rat, in vivo, po
Method in brief: as §1

[9] = system: Human immunodeficiency virus 1; experiment: Concentration required to inhibit P24 production by 90% against L-697,661 of HIV-1IIIB(Y181c); type: functional
[10] = system: Human immunodeficiency virus 1; experiment: Concentration required to inhibit P24 production by 90% against U-90,152 of HIV-1 MF(P236L); type: functional

SMILES | IC50 [1] | IC50 [2] | IC50 [3] | IC90 [4] | IC90 [5] | IC90 [6] | clearance [7] | bioavailability [8] | IC90 [9] | IC90 [10]
CN(c1ncccc1NC1CC1)C1CCN(C(=O)c2cc3cc(NS(C)(=O)=O)ccc3[nH]2)CC1 | 210 nM | 280 nM | 90 nM | 4400 nM | > 10000 nM | – | – | – | – | –
CCNc1cccnc1N(CC)C1CCN(C(=O)c2cc3cc(NC(=O)N4CCN(C)CC4)ccc3[nH]2)CC1 | 240 nM | 1230 nM | 140 nM | – | – | – | – | – | – | –
CN(c1ncccc1NC1(C)CC1)C1CCN(C(=O)c2cc3cc(NS(C)(=O)=O)ccc3[nH]2)CC1 | 1450 nM | 370 nM | 160 nM | 2300 nM | > 300 nM | – | – | – | – | –
CCNc1cccnc1N(CC)C1CCN(C(=O)c2cc3cc(NS(=O)(=O)CC)ccc3[nH]2)CC1 | 260 nM | 480 nM | 400 nM | – | – | – | – | – | – | –
CCNc1cccnc1N(CC)C1CCN(C(=O)c2cc3cc(NS(C)(=O)=O)ccc3[nH]2)CC1 | 540 nM | 880 nM | 460 nM | 180 nM | 310 nM | 80 nM | 66.6 mL/min/kg | 2.8% | – | –
CCN(c1nc(F)ccc1NC(C)C)C1CCN(C(=O)c2cc3cc(NS(C)(=O)=O)ccc3[nH]2)CC1 | 540 nM | 880 nM | 460 nM | 140 nM | 300 nM | 110 nM | – | – | – | –
CC(C)Nc1cccnc1N(C)C1CCN(C(=O)c2cc3ccc(CO)cc3[nH]2)CC1 | 370 nM | 490 nM | 170 nM | – | – | – | – | – | – | –
CCC(C)(C)Nc1cccnc1N(C)C1CCN(C(=O)c2cc3cc(NS(C)(=O)=O)ccc3[nH]2)CC1 | 3330 nM | 530 nM | 350 nM | – | – | – | – | – | – | –
CCN(c1ncccc1NC(C)(C)C)C1CCN(C(=O)c2cc3cc(NS(=O)(=O)N4CCN(C)CC4)ccc3[nH]2)CC1 | 1250 nM | 1830 nM | 790 nM | < 30 nM | 340 nM | 140 nM | 73.7 mL/min/kg | 32% | – | –
CCCN(c1ncccc1NC(C)C)C1CCN(C(=O)c2cc3cc(NC(=O)N4CCN(C)CC4)ccc3[nH]2)CC1 | 400 nM | 860 nM | 190 nM | – | – | – | – | – | – | –
CCN(c1nc(Cl)ccc1NC(C)(C)C)C1CCN(C(=O)c2cc3cc(NS(C)(=O)=O)ccc3[nH]2)CC1 | 1520 nM | 3000 nM | 1020 nM | – | – | – | – | – | > 300 nM | 240 nM
CCCNc1cccnc1N(CC)C1CCN(C(=O)c2cc3cc(NS(C)(=O)=O)ccc3[nH]2)CC1 | 280 nM | 450 nM | 130 nM | 140 nM | 400 nM | – | – | – | – | –
CCN(c1ncccc1NC(C)C)C1CCN(C(=O)c2cc3cc(NC(=O)N4CCN(C)CC4)ccc3[nH]2)CC1 | 180 nM | 410 nM | 140 nM | 50 nM | 240 nM | 110 nM | 50 mL/min/kg | 21.3% | – | –
CCCN(c1ncccc1NC(C)(C)C)C1CCN(C(=O)c2cc3cc(NS(C)(=O)=O)ccc3[nH]2)CC1 | 1450 nM | 2480 nM | 480 nM | 30 nM | 320 nM | 110 nM | – | – | – | –
CCN(c1nc(F)ccc1NC(C)(C)C)C1CCN(C(=O)c2cc3cc(NS(=O)(=O)N4CCN(C)CC4)ccc3[nH]2)CC1 | 1090 nM | 2070 nM | 830 nM | 150 nM | 290 nM | 290 nM | 61 mL/min/kg | 54% | – | –
CCN(c1ncccc1NC(C)(C)C)C1CCN(C(=O)c2cc3cc(NC(=O)N4CCN(C)CC4)ccc3[nH]2)CC1 | 370 nM | 610 nM | 220 nM | 50 nM | 160 nM | 160 nM | 61 mL/min/kg | 35.1% | – | –
CCc1cc(NCc2nc3c(Cl)ccc(Cl)c3o2)c(O)nc1C [L-697661] | 110 nM | > 60000 nM | 800 nM | > 10000 nM | 430 nM | 4000 nM | – | – | – | –
CC(C)Nc1cccnc1N(C1CC1)C1CCN(C(=O)c2cc3ccccc3[nH]2)CC1 | 590 nM | 2310 nM | 700 nM | – | – | – | – | – | – | –
CCNc1cccnc1N(C(C)C)C1CCN(C(=O)c2cc3cc(NS(C)(=O)=O)ccc3[nH]2)CC1 | 2600 nM | 3600 nM | 380 nM | – | – | – | – | – | – | –
CCN(c1nc(F)ccc1NC(C)(C)C)C1CCN(C(=O)c2cc3cc(NS(C)(=O)=O)ccc3[nH]2)CC1 | 1050 nM | 1060 nM | 730 nM | < 30 nM | 220 nM | 120 nM | 27 mL/min/kg | 17.1% | – | –
CCCN(c1ncccc1NC(C)C)C1CCN(C(=O)c2cc3cc(NS(C)(=O)=O)ccc3[nH]2)CC1 | 240 nM | 610 nM | 240 nM | 60 nM | 220 nM | – | – | – | – | –
CC(C)Nc1cccnc1N(C)C1CCN(C(=O)c2cc3ccc(OCCOCCOCCO)cc3[nH]2)CC1 | 410 nM | 770 nM | 300 nM | – | – | – | – | – | – | –
CCN(c1ncccc1NC(C)C)C1CCN(C(=O)c2cc3cc(NS(C)(=O)=O)ccc3[nH]2)CC1 | 200 nM | 400 nM | 250 nM | – | – | – | – | – | – | –
CCCN(c1ncccc1NCC)C1CCN(C(=O)c2cc3cc(NS(C)(=O)=O)ccc3[nH]2)CC1 | 520 nM | 950 nM | 150 nM | – | – | – | – | – | – | –
CN(c1nc(F)ccc1NC(C)(C)C)C1CCN(C(=O)c2cc3cc(NS(C)(=O)=O)ccc3[nH]2)CC1 | 1900 nM | 720 nM | 530 nM | 440 nM | 2600 nM | 1600 nM | – | – | – | –
CCNc1cccnc1N(CC)C1CCN(C(=O)c2cc3cc(NS(=O)(=O)C(C)C)ccc3[nH]2)CC1 | 330 nM | 660 nM | 450 nM | – | – | – | – | – | – | –
CCNc1cccnc1N(CC)C1CCN(C(=O)c2cc3cc(NS(=O)(=O)N4CCN(C)CC4)ccc3[nH]2)CC1 | 440 nM | 1110 nM | 240 nM | – | – | – | – | – | – | –
CN(c1ncccc1NCC1CC1)C1CCN(C(=O)c2cc3cc(NS(C)(=O)=O)ccc3[nH]2)CC1 | 14600 nM | 2910 nM | 520 nM | – | – | – | – | – | – | –
CC(C)Nc1ccc(Cl)nc1N(C)C1CCN(C(=O)c2cc3cc(NS(C)(=O)=O)ccc3[nH]2)CC1 | 1700 nM | 2130 nM | 360 nM | – | – | – | – | – | – | –
CCN(c1ncccc1NC(C)C)C1CCN(C(=O)c2cc3cc(NS(=O)(=O)N4CCN(C)CC4)ccc3[nH]2)CC1 | 570 nM | 770 nM | 380 nM | 170 nM | 300 nM | – | 89 mL/min/kg | 8% | – | –
